Reference: PubChem BioAssay
Values without a mark were called inactive. Inconclusive results are not listed. Activity calls are given as the source filed them.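 The calls were made as follows, unless noted: active = cell viability at or below a set limit in both duplicate runs, the limit being the all-compound median minus 4 SD (cut at about 23% in these data, passing the limit was not always enough); inconclusive = no clear call, values can overlap the other calls; inactive = the rest.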

Experiments:
[1] = S. cerevisiae growth inhibition in permissive medium (OD615), pilot counter-assay for S. cerevisiae lifespan shortening project, permissive growth control (AID 705;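 active = growth inhibition above 25% in both replicates, a cutoff set 3 SD above the mean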); conditions: OD615, 24 h, at 10 µM, active compounds read high
Summary of the method: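 System: S. cerevisiae with engineered DeaD lifespan system / Measured by: absorbance (optical density) at 615 nm / Read-out: reduction in yeast growth (OD615) / Times: 4 h cell pre-growth, 24 h exposure at 30 °C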

[2] = S. cerevisiae growth inhibition in restrictive medium, OD615, pilot screen, restrictive growth control, yeast lifespan reduction project (AID 706;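 active = growth inhibition above a set limit, 3 SD over mean compound inhibition, in both replicates, cut at about 43% in these data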;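 also: modified DeaD lifespan yeast strain shifted to restrictive glucose medium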); conditions: OD615, 48 h, at 10 µM, active compounds read high
Summary of the method: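 System: Engineered S. cerevisiae DeaD strain | Buffer or medium: Glucose-based CSMM-D restrictive medium | Schedule: 4 h pre-incubation, 48 h exposure at 30 °C | Technique: Optical density at 615 nm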

[3] = doxorubicin toxicity protection in MRP-1 cells – H69AR cells, CellTiter-Glo, duplicate, MRP-1 activator project, pilot screen (AID 807;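 active = viability increase at or above a cutoff of the median across tested compounds plus 3 SD, cut at about 8.5% in these data, passing the limit was not always enough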;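 also: compound pretreatment 18-22 h then 72 h combined with doxorubicin; 0% = doxorubicin alone and 100% = vehicle without doxorubicin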); conditions: H69AR viability with doxorubicin, CellTiter-Glo luminescence; at 10 µM; active compounds read high
[4] = viability of HCT116 without oncogenic beta-catenin – human colon tumor cells, pilot screen (AID 823); conditions: HCT116 beta-catenin knockout viability, CellTiter-Glo, 60 h; at 10 µM; active compounds read low;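 also: 0% = wells killed by 20 µM Hyamine and 100% = untreated DMSO cell wells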
[5] = viability of PTEN-null HCT116 cells – cell-based, HCT116 clonal line, CellTiter-Glo, pilot screen (AID 824;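 active = viability at or below 27.92% in each of two runs, the all-compound median minus 4 SD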;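 also: 0% = 20 µM Hyamine control and 100% = vehicle cell control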); conditions: HCT116 PTEN-deleted viability, 60 h, at 10 µM, active compounds read low
[6] = RAM pathway blockade in budding yeast – dse1pr::URA3 reporter, 5-FOA selection, pilot screen (AID 869;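 active = inhibition over a set limit, the all-compound mean plus 3 SD, in both replicate runs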;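 also: 0% = DMSO wells with no growth and 100% = 10 µM 1-NA-PP1 with full growth; RAM network block rescues cells from 5-FOA so hits raise OD615 growth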); conditions: S. cerevisiae dse1pr::URA3 5-FOA growth, OD615, 2 d; at 10 µM; active compounds read high; strain carries analog-sensitive mutant Cbk1 kinase
[7] = RAM signaling pathway blockade in yeast – S. cerevisiae, Pdr1DBD-CYC8 efflux-inhibited sensitized strain, primary screen (AID 1298;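 active = RAM network inhibition above 8.4% in each of two replicates, 3 SD over the compound average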;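 also: 0% = DMSO untreated cells without growth and 100% = 10 µM 1-NA-PP1 full growth; higher means more yeast growth rescued from 5-FOA killing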); conditions: S. cerevisiae cbk1-as DSE1-URA3 strain, 5-FOA growth OD615, 2 d; at 50 µM; active compounds read high

Row | Compound | growth inhibition [1] | growth inhibition [2] | viability increase [3] | viability [4] | viability [5] | inhibition [6] | RAM network inhibition [7]
1 | O=C(CCN1CCc2ccccc2C1)Nc1ccccc1 | -6.32% | -8.03% | -4.06% | 89.8% | 89.3% | 2.04% | 2.39%
2 | COc1ccc(C2C(C(=O)N3CCN(c4ccccc4)CC3)c3ccccc3C(=O)N2C)cc1 (stereo not drawn) | -13.4% | -17.6% | -4.08% | 69.6% | 74.9% | 2.13% | 2.38%
3 | CCCC1(C(=O)O)NC(c2ccc(OC)cc2O)C2C(=O)N(c3ccc(OC)cc3)C(=O)C21 (stereo not drawn) | -7.46% | 1.98% | -0.54% | 95.8% | 91.6% | 1.48% | 2.34%
4 | COc1ccc2nc(NC(=O)c3ccc4ncsc4c3)sc2c1 | 0.465% | 13% | -3.84% | 81.3% | 82.5% | 3.54% | 8.79%
5 | CCn1cc(C(=O)N2CCN(Cc3ccc4c(c3)OCO4)CC2)c2cc(OC)c(OC)cc2c1=O | -9.86% | -27.3% | -5.64% | 96.1% | 85.9% | 0.125% | 2.76%
6 | COc1ccc(C(=O)Nc2ccc3oc(-c4cccc(F)c4)nc3c2)cc1OC | -9.88% | -5.71% | -2.46% | 95.1% | 90.3% | 3.53% | 3.33%
7 | NC(=O)c1cc(S(=O)(=O)Nc2cccc(F)c2)co1 | -17.4% | -9.41% | -0.8% | 103% | 103% | 1.69% | 2.85%
8 | O=C(O)CCCC(=O)N1CCN(c2nc(-c3ccccc3)c3ccccc3n2)CC1 | -9.64% | -6.36% | -1.22% | 102% | 93% | 0.83% | 4.79%
9 | Cc1nnc(SCC(=O)Nc2ccc3c(c2)COC3=O)n1-c1ccccc1 | -9.99% | 0.555% | -0.13% | 98.8% | 92.8% | 3.27% | 1.16%
10 | O=S(=O)(NCCN1CCCC1)c1cccc2cccnc12 | -4.34% | 14.2% | -2.62% | 99.8% | 92.9% | 0.34% | 5.38%
11 | Cc1cc(C)nc(SCC(=O)Oc2ccc3oc(=O)cc(C)c3c2)n1 | -15.6% | -10.1% | -3.67% | 97% | 95.4% | 1.63% | 3.39%
12 | COc1cc(C2C(C(=O)Nc3ccccc3OC)=C(C)Nc3ncnn32)ccc1O (stereo not drawn) | -14.3% | 14.1% | -2.38% | 100% | 95.3% | 1.42% | -0.99%
13 | COc1ccccc1-c1c(C)nn2c(N3CCN(c4ccccc4OC)CC3)cc(C)nc12 | -0.095% | 6.77% | -1.57% | 60.7% | 63.2% | 0.775% | 1.3%
14 | CCOC(=O)N1CCC(c2cc(=O)n3[nH]c(-c4ccccc4)cc3n2)CC1 | 2.9% | -2.34% | -1.16% | 102% | 95.3% | 3.11% | 9.15%
15 | CCOC(=O)NC(C(F)(F)F)(C(F)(F)F)P(=O)(c1ccccc1)c1ccccc1 | -6.98% | 4.49% | -0.51% | 95% | 91.7% | 0.93% | 4.13%
16 | Cc1cc(C)n(-c2ncnc3sc4c(c23)CC(C)CC4)n1 (stereo not drawn) | -1.99% | 6.4% | -0.82% | 89.7% | 90.7% | 1.6% | 0.87%
17 | O=C(CCS(=O)(=O)c1ccccc1)Nc1nc(-c2ccccn2)cs1 | -9.64% | -13.3% | -8.92% | 8.11% (active) | 6.03% (active) | 1.85% | 3.99%
18 | Cc1csc2ncc(C(=O)NCc3ccccn3)c(=O)n12 | -10.9% | 3.67% | -0.65% | 100% | 96.7% | 1.58% | 1.6%
19 | Cc1ccc(-n2ncc3c(NCCCN4CCOCC4)ncnc32)c(C)c1 | -6.19% | 6.86% | -1.79% | 96.1% | 93.9% | 2.75% | 0.42%
20 | CCC(=O)Nc1nc2ccc3nc(C)sc3c2s1 | -5.17% | 32.5% | -4.98% | 75.3% | 81.1% | 0.415% | 2.94%
21 | O=c1c2ccccc2ncn1-c1ccc2c(c1)OCCO2 | -2.29% | -19.6% | -0.34% | 101% | 94% | 0.6% | 0.78%
22 | CCN(CC)S(=O)(=O)c1ccc(-c2nnc3sc4cccc(C)c4n23)cc1 | -22.7% | -11.5% | -2.97% | 73.4% | 72.9% | 2% | 3.69%
23 | O=C(Nc1nccs1)c1cc(S(=O)(=O)N2CCOCC2)ccc1Cl | -0.79% | -2.65% | -3.96% | 97.8% | 91% | 1.35% | 4.18%
24 | COc1ccccc1N1CCN(c2cc(C)nc3nc(C)nn23)CC1 | -9.41% | -13.6% | -4.75% | 85.7% | 83.6% | 2.03% | -0.21%
